Test results as given in ChEMBL document CHEMBL1147458, “Lead identification of a potent benzopyranone selective estrogen receptor modulator” (Bioorg Med Chem Lett, 2004).

Key:
[1] = test system: U2OS; experiment: Ability to inhibit release of interleukin-6 from U2OS cell lines transfected with estrogen receptor alpha; format: functional, cell-based; conditions: Homo sapiens
Summary of the method: (§1)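 Estrogen-receptor-negative osteosarcoma U2OS cells, transfected with ER-α, were screened for inhibition of IL-6 cytokine release.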

[2] = test system: MCF7; experiment: Antiproliferative activity against MCF-7 cell line; format: functional, cell-based; conditions: Homo sapiens
[3] = Concentration required for inhibition of Interleukin-6 in U20S cells was determined; format: cell-based; summary of the method: as §1

Structure (SMILES) | IC50 [1] [nM] | IC50 [2] [nM] | IC50 [3] [nM]
O=c1oc2cc(O)ccc2c(-c2cccc(OCCCN3CCCCC3)c2)c1-c1ccccc1 | 1.5 | 9.5 | –
CCCc1c(Cc2c(F)cccc2Cl)c(=O)oc2cc(O)ccc12 | – | – | 300
O=c1oc2cc(O)ccc2c(-c2cccc(OCCCCN3CCCCC3)c2)c1-c1ccccc1 | 3.2 | 12 | –
O=c1oc2cc(O)ccc2c(-c2ccc(OCCCCN3CCCCC3)cc2)c1-c1ccccc1 | 69 | 134 | –
O=c1oc2cc(O)ccc2c(-c2ccc(OCCCN3CCCCC3)cc2)c1-c1ccccc1 | 355 | 335 | –
O=c1oc2cc(O)ccc2c(Cc2ccc(OCCCCN3CCCCC3)cc2)c1-c1ccccc1 | 5 | 13 | –
O=c1oc2cc(O)ccc2c(-c2cccc(OCCCCCN3CCCCC3)c2)c1-c1ccccc1 | 11 | 15 | –
O=c1oc2cc(O)ccc2c(-c2ccc(OCCN3CCCCC3)cc2)c1-c1ccccc1 | 505 | 425 | –
CC/C(=C(\c1ccc(O)cc1)c1ccc(OCCN(C)C)cc1)c1ccccc1 | 1.9 | 24 | –
O=c1oc2cc(O)ccc2c(-c2cccc(OCCN3CCCCC3)c2)c1-c1ccccc1 | 12 | 85 | –
O=c1oc2cc(O)ccc2c(-c2ccc(OCCCCCN3CCCCC3)cc2)c1-c1ccccc1 | 114 | 335 | –
O=c1oc2cc(O)ccc2c(Cc2ccc(OCCCN3CCCCC3)cc2)c1-c1ccccc1 | 4.4 | 18 | –
O=c1oc2cc(O)ccc2c(-c2ccc(OCCCCCCN3CCCCC3)cc2)c1-c1ccccc1 | 145 | 720 | –
O=c1oc2cc(O)ccc2c(Cc2ccc(OCCN3CCCCC3)cc2)c1-c1ccccc1 | 0.38 | 7.7 | –
O=C(c1ccc(OCCN2CCCCC2)cc1)c1c(-c2ccc(O)cc2)sc2cc(O)ccc12 [RALOXIFENE] | 3.1 | 4.9 | –
